# Experimental data from different studies.
# Compare with care: the assays were run in different laboratories.
# Target: Protein-tyrosine kinase 6 (PTK6, Homo sapiens, UniProt Q13882)
Structure (SMILES),effect on,mode,technique,tested at,measurement,result
CNC(=O)c1cc2c(Oc3ccc(NC(=O)C4(C(=O)Nc5ccc(F)cc5)CC4)cc3)ccnc2cc1OC,enzyme activity,inhibitor,radiometric,1 µM,inhibition,98%
Nc1nc(Nc2ccc(S(N)(=O)=O)cc2)nn1C(=O)c1c(F)cccc1F,cell-free assay,,,0.5 µM,remaining signal,83.9%
Cc1nc(Cc2cccc(C(F)(F)F)c2)sc1-c1ccc(C(N)=O)nc1,cell-free assay,,competition with immobilised ligand,1 µM,remaining binding,100%
Cc1cc(NC(=O)c2cccc3cc(-c4cccc5[nH]nc(N)c45)ccc23)ccc1F,enzyme activity,inhibitor,,0.1 µM,activity vs control,97%
COc1cc(Cl)c(C(=O)N[C@@H](CN[C@H]2CC[C@@H](N)CC2)Cc2ccc(C#N)cc2)cc1-c1ccc(CN[C@H](C)c2ccc(C)cc2)o1,enzyme activity,inhibitor,,1 µM,remaining activity,98%
Cc1ccc(Nc2nccc(N(C)c3ccc4c(C)n(C)nc4c3)n2)cc1S(N)(=O)=O,enzyme activity,inhibitor,,0.3 µM,inhibition,23%
O=C(N1CCS(=O)(=O)CC1)N1C[C@H](c2ccc(OC(F)(F)F)cc2)C[C@H](c2nc(C3CC3)no2)C1,cell-free assay,,competition with immobilised ligand,1 µM,remaining binding,100%
CN(C)C1CCN(CC#Cc2nn(C3CCCC3)c3nc(NCc4ccccc4)ncc23)C1 (stereo not shown),enzyme activity,inhibitor,FRET,0.1 µM,inhibition,-2%
CS(=O)(=O)c1cc(C2(NC(=O)c3cncc4c3cnn4-c3ccc(F)cc3)CC2)ccn1,cell-free assay,,competition with immobilised ligand,1 µM,remaining binding,80%
COc1cc2ncnc(Nc3ccc(Oc4ccccc4)c(C)c3C)c2cc1OC,enzyme activity,inhibitor,,1 µM,inhibition,93%
Cc1ccc(C(=O)Nc2ccc(CN3CCN(C)CC3)c(C(F)(F)F)c2)cc1C#Cc1cnc2cccnn12,enzyme activity,inhibitor,,23.5 nM,remaining activity,95%
O=C(NS(=O)(=O)c1ccc(NCC2CCOCC2)c([N+](=O)[O-])c1)c1ccc(N2CCN(Cc3ccc(C(F)(F)F)cc3-c3ccc(Cl)cc3)CC2)cc1Oc1cnc2[nH]ccc2c1,cell-free assay,,competition with immobilised ligand,1 µM,remaining binding,100%
O=C(Nc1cnn(-c2csc(C(=O)NC3COC3)c2)c1)Nc1c(F)cccc1Cl,enzyme activity,inhibitor,,5 µM,remaining activity,85.7%
CNC(=O)c1cc(Oc2ccc(NC(=O)Nc3ccc(Cl)c(C(F)(F)F)c3)cc2)ccn1,enzyme activity,inhibitor,,10 µM,inhibition,58%
CCCOc1ccc(OC)c(F)c1C(=O)c1ccc(C(=O)N[C@@H]2CNC[C@H]2NC(=O)c2ccc3[nH]ncc3c2)cc1,enzyme activity,inhibitor,,10 µM,remaining activity,97%
CCN(CC)CCNC(=O)c1c(C)[nH]c(/C=C2\C(=O)Nc3ccc(F)cc32)c1C,enzyme activity,inhibitor,,0.3 µM,inhibition,6%
O=C(O)[C@@H]1[C@@H](Cn2nnc3ccccc3c2=O)CC[C@H]1C(=O)c1ccc(OCCC2CCOCC2)cc1,cell-free assay,,competition with immobilised ligand,1 µM,remaining binding,99%
CS(=O)(=O)CCNCc1ccc(-c2ccc3ncnc(Nc4ccc(OCc5cccc(F)c5)c(Cl)c4)c3c2)o1,cell-free assay,,,0.5 µM,remaining signal,103%
Cc1cnc(NC2CCOCC2)nc1-n1cnc(C(=O)NC(CN)c2cc(F)cc(Cl)c2)c1 (stereo not shown),enzyme activity,inhibitor,radiometric,1 µM,remaining activity,127%
CC(C)(O)[C@H]1CC[C@H](Nc2ccc3ncc(-c4cccc(C(F)(F)F)c4)n3n2)CC1,enzyme activity,inhibitor,,1 µM,remaining activity,50.4%
CC(=O)N1CCC(c2ccc(C(=O)NC3=NCCN3)cc2C(F)(F)F)CC1,cell-free assay,,competition with immobilised ligand,1 µM,remaining binding,88%
CC(C)(C)c1nc(-c2cccc(NS(=O)(=O)c3c(F)cccc3F)c2F)c(-c2ccnc(N)n2)s1,enzyme activity,inhibitor,radiometric,1 µM,remaining activity,26%
CCC(=O)N[C@H]1CC[C@@H](C(=O)N(C)c2ccc(-c3nc4ccccc4o3)cc2)C1,cell-free assay,,competition with immobilised ligand,1 µM,remaining binding,100%
COc1cc(Nc2cnc(C#N)c(O[C@H](C)CN(C)C)n2)ncc1-c1cnn(C)c1,enzyme activity,inhibitor,radiometric,10 µM,remaining activity,91%
CS(=O)(=O)N1CCCC(NC(=O)[C@H](CCC2CCCCC2)NC(=O)c2ccc(CNc3ncnc4c3nnn4-c3ccccc3)cc2)C1 (stereo partly shown),cell-free assay,,competition with immobilised ligand,0.1 µM,remaining binding,76%
CC/C(=N\NC(=O)NCc1cccc(O)c1)c1ccc(O)c(C)c1O,enzyme activity,inhibitor,,0.1 µM,inhibition,-3%
FC(F)(F)Oc1cccc(-c2cnc3ccc(-c4ccncc4)nn23)c1,enzyme activity,inhibitor,radiometric,1 µM,activity vs control,72%
O=C(Nc1cnn(-c2csc(C(=O)NC3COC3)c2)c1)Nc1ccccc1Cl,enzyme activity,inhibitor,,5 µM,remaining activity,118%
